Screening data: PubChem, The Scripps Research Institute Molecular Screening Center
Sampled rows, rich in hits. Any-hit rate of the full collection: about 2.3%.
TAAR1 antag – human TAAR1 antagonism. 360,000 compounds, 1.5% hits. CHO RD-HGA16 TAAR1, Fluo-8 calcium fluorescence, antagonist. Q96RJ0. inhibition, % at 3 µM. AID 624466;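 active = inhibition above a per-plate cutoff, the mean inhibition of test compounds on that plate plus 3 SD, cut at about 49% in these data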;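 also: 0% = DMSO plus EC80 beta-PEA response and 100% = DMSO alone without agonist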
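Test system – hTAAR1-expressing CHO RD-HGA16 cells, Gα16-coupled · Also added – β-PEA at EC80 concentration, post-compound challenge · Compound – 3 µM, single point · Incubation – dye loading 75 min at 37 °C, then 30 min room temperature · Measured by – Fluo-8 intracellular calcium dye fluorescence, real-time kinetic reads · Benchmarks – vehicle and agonist controls · Replicates – singlicate, one well per test compound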
OXTR agonist – agonists of human oxytocin receptor; P30559; CHO-OTR cells, Fluo-8 calcium fluorescence; normalized: DMSO 0%, oxytocin 100%; activation, % at 3 µM; 320,000 compounds, 0.32% hits;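 active = activation above the mean of all tested compounds plus 3 SD, cutoff set per screening run, cut at about 20% in these data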;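 also: peak over basal fluorescence ratio from a 100 s FLIPR kinetic read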
Target sequence (P30559 whole entry, looked up): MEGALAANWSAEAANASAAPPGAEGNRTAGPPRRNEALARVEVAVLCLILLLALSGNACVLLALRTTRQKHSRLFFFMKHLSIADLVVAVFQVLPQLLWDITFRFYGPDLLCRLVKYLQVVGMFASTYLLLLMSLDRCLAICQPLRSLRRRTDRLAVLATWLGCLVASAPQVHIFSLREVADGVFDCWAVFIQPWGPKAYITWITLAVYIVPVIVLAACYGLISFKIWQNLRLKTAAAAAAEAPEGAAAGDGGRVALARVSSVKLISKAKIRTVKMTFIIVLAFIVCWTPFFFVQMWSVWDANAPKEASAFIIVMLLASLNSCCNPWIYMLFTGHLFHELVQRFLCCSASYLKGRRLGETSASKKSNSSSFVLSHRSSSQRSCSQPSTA
V1aR counter – activates human V1a receptor in oxytocin agonist counter-screen; P37288; CHO-V1R cells, Fluo-8 calcium fluorescence, agonist mode; 0% DMSO, 100% 3 nM vasopressin; activation, % at 3 µM; 320,000 compounds, 0.25% hits;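 active = activation above the mean activation of all tested compounds plus 3 SD, per screening run, cut at about 20% in these data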;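 also: signal is peak over basal fluorescence ratio across a 100 second FLIPR read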
TAAR1 ag – human TAAR1 agonism. Q96RJ0. CHO RD-HGA16 TAAR1, Fluo-8 calcium fluorescence; vehicle wells 0%, saturating PEA agonist 100%. activation, % at 3 µM. 360,000 compounds, 0.99% hits;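 active = activation above the mean activation of all test compounds in the run plus 3 SD, cut at about 38% in these data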
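Assay system: CHO-derived RD-HGA16 cells with stable Gα16 and human TAAR1; timing: 17-24 h seeding, 75 min 37 °C dye, 30 min RT; read-out: % activation from peak over basal fluorescence ratio, DMSO-to-PEA scaled; measured by: kinetic Fluo-8 calcium fluorescence; benchmarks: low control DMSO, high control PEA (EC100); doses: 3 µM single concentration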
OXTR potentiate – potentiates the human oxytocin receptor response. 320,000 compounds, 0.061% hits. CHO-OTR cells, Fluo-8 calcium fluorescence, potentiator mode; 0% = oxytocin EC15, 100% = EC100. P30559. activation, % at 3 µM. AID 2445;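 active = activation above that plate's cutoff, the mean activation of tested compounds plus 3 SD, cut at about 6.6% in these data, passing the limit was not always enough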;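 also: 100% uses oxytocin at 75 nM as the full agonist control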
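Measured by – Fluo-8 calcium dye fluorescence · Test system – human OTR in CHO cells · Dosing – one concentration, 3.0 µM compound · Controls – EC15 oxytocin alone as 0%, 75 nM oxytocin as 100% · Evaluation – normalized max/min fluorescence ratio, % activation · Timing – 6 min pre-incubation, 100 s read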
TAAR1 nonsel count – counter-screen for TAAR1 antagonists: nonselective antagonists | shares compounds with TAAR1 antag | counterscreen cell line, calcium fluorescence, antagonist mode | inhibition, % at 3 µM | 2,400 compounds, 77% hits; in the data active = inhibition above about 22%;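 also: CHO-Ga16 host cells stimulated with ATP at an EC80 level; 0% = agonist EC80 plus vehicle and 100% = vehicle without agonist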
TAAR1 antag conf – human TAAR1 antagonism, confirmed; 2,400 compounds, 40% hits; TAAR1-expressing cells, fluorescence antagonist read-out; inhibition, % at 3 µM; shares compounds with TAAR1 antag; in the data active = inhibition above about 49%;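 also: CHO-Ga16 host cells challenged with agonist PEA near its EC80; 0% = agonist at EC80 plus vehicle and 100% = vehicle with no agonist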
Ga16 nonsel ag – nonselective Ga16 agonist in TAAR1 antagonist counter-screen; Ga16-expressing cells, calcium fluorescence, agonist counterscreen; shares compounds with TAAR1 antag; activation, % at 3 µM; 2,400 compounds, 18% hits; AID 651953; in the data active = activation above about 12%;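 also: 0% = vehicle wells and 100% = saturating stimulus response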
TAAR1 ag count – counter-screen for human TAAR1 antagonists: TAAR1 agonists; shares compounds with TAAR1 antag; hTAAR1 cell line, fluorescence activation, agonist mode; activation, % at 3 µM; 2,400 compounds, 2% hits; AID 651955; in the data active = activation above about 37%;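 also: CHO cells stably expressing TAAR1 with calcium dye readout; 0% = DMSO vehicle and 100% = full agonist response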
Active calls of the source: *; nt = not tested or not shown.

SMILES	TAAR1 antag	OXTR agonist	V1aR counter	TAAR1 ag	OXTR potentiate	TAAR1 nonsel count	TAAR1 antag conf	Ga16 nonsel ag	TAAR1 ag count
C=CC[C@@H](Cc1ccc(F)cc1)C(=O)OC[C@@H]1CCCN1C(=O)[C@@H](CC=C)CC(=O)N[C@H](CO)Cc1ccccc1	66*	3	6	26	-10	36*	34	9	9
CCCn1nc2cc(C(=O)NC3CCc4ccccc43)ccc2c1OCC (stereo not given)	9	3	-1	4	4	nt	nt	nt	nt
C=CCC[C@@H](Cc1ccc(F)cc1)C(=O)OC[C@H]1CCCN1C(=O)[C@@H](CC=C)CC(=O)N[C@H](CO)Cc1ccccc1	67*	-2	-1	18	-9	29*	53*	7	7
COC(=O)c1cc2c(c3c4cc(C)ccc4n(S(=O)(=O)c4cccc(C)c4)c13)C(=O)N(Cc1ccccc1OC)C2	-34	nt	nt	0	nt	nt	nt	nt	nt
O=C(CNC(=O)C1CCCCC1)Nc1ccc(F)c(Cl)c1	2	2	0	-1	-6	nt	nt	nt	nt
COc1ccc(CNC(=O)C[C@H]2C(=O)N(CCc3ccccc3)C[C@@H]2Cc2ccccc2)cc1	56*	2	0	19	-15	18	29	7	3
CCCCCCSc1cccc(-c2nc3cc(C)ccn3c2NCc2ccccc2)c1	-26	-1	1	1	-7	nt	nt	nt	nt
Cc1cccc(C(C#N)c2nc3ccccc3nc2C(F)(F)F)c1 (stereo not given)	80*	-2	-1	-1	-21	5	83*	0	6
O=C(NCCCCc1ccccc1)c1cccc(NC(=O)C2CCC2)c1	13	nt	nt	5	nt	nt	nt	nt	nt
O=C(Nc1ccc(Cl)c(S(=O)(=O)N2CCOCC2)c1)c1ccc2c(c1)OCO2	66*	6	6	17	-8	32*	46	15*	12
O=C(Nc1ccccc1)N(CCc1nc2ccccc2[nH]1)C1CCCC1	12	-1	0	10	1	nt	nt	nt	nt
Cc1ccc(-c2nc3cccnc3s2)cc1NS(=O)(=O)c1ccc2c(c1)OCCO2	59*	4	2	9	-6	30*	37	7	2
O=C(COc1cc(Cl)ccc1Cl)Nc1ccc2[nH]c(=O)[nH]c2c1	-17	1	0	1	3	nt	nt	nt	nt
O=C(Nc1cccc(S(=O)(=O)N2CCCCC2)c1)c1ccc(Cl)nc1	20	12	10	13	-9	nt	nt	nt	nt
CCN(CC)C(=O)c1cccc(-c2csc(C(C)(O)c3cccc(F)c3)n2)c1 (stereo not given)	80*	nt	nt	11	nt	43*	57*	12*	11
CSc1ccccc1NC(=O)c1cc(-c2cccs2)on1	55*	1	2	29	-8	11	5	1	5
C=CCSc1nc(C)c(CC=C)c(=O)[nH]1	-13	0	1	9	-4	nt	nt	nt	nt
CCc1nc2ccccc2c(C(=O)OCCN2C(=O)c3ccccc3C2=O)c1C	66*	-2	-1	4	-5	26*	44	6	5
OCCC1CN(Cc2cccn2-c2cccnc2)CCN1Cc1ccccc1 (stereo not given)	-4	-1	0	7	2	nt	nt	nt	nt
CCOC(=O)c1cc2c(N)c(C(=O)c3cc(C#N)c(SC)nc3C)sc2nc1C	68*	1	1	5	-5	31*	42	4	1
O=C(c1cc(C(=O)NCCc2ccccc2)c(=O)n(CCc2ccccc2)c1)c1cc(Cl)ccc1O	65*	-1	0	16	-10	38*	61*	6	3
